Assays:
Rattus norvegicus [1] = organism: Rattus norvegicus; experiment: Protective index (TD50/ED50) was determined against scMet induced seizure in rat.; assay type: functional
In short: (§1)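 Oral dosing in 30% PEG 400: phase IV in mice (0.01 mL/g), phase VI in Sprague-Dawley rats (0.004 mL/g). ED50/TD50 found as in phase II, at the stated time of peak effect. MES current 50 mA in mice, 150 mA in rats. Toxicity by rotorod in mice; positional sense, gait and stance in rats. PI = TD50/ED50.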

Mus musculus [2] = organism: Mus musculus; experiment: Time to peak toxicity was evaluated by Maximal electroshock seizure test in hours; assay type: functional
Mus musculus [3] = experiment: Anti-seizure activity was evaluated by Subcutaneous pentylenetetrazole seizure test at dose 300 mg/kg after 0.5 hours; ++ denotes antiseizure activity; assay type: functional, organism-based; parameters: dose 300 mg/kg
In short: (§2)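 Phase I screen in mice: ip dosing at 30, 100, 300 and 600 mg/kg in 30% PEG 400, read 0.5 h and 4 h after. Pentylenetetrazol given sc at CD97 (85 mg/kg). Protection means no clonic spasm of at least 5 s over 30 min. Scored ++++ to + for 30 to 600 mg/kg.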

Rattus norvegicus [4] = organism: Rattus norvegicus; experiment: Protective index (TD50/ED50) was determined against MES induced seizure in rat.; assay type: functional; in short: as §1
Mus musculus [5] = experiment: Anti-seizure activity was evaluated by Neurologic toxicity (rotarod test) at dose 600 mg/kg after 4.0 hours; + denotes neurotoxicity; assay type: functional, organism-based; parameters: dose 600 mg/kg
In short: (§3)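 Phase I neurotoxicity in mice by rotorod ataxia test. Compound given ip at 30, 100, 300 or 600 mg/kg in 30% PEG 400, read 0.5 h and 4 h after. Scored ++++ to + for toxicity at 30 to 600 mg/kg; - means no toxicity.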

Mus musculus [6] = organism: Mus musculus; experiment: Time to peak activity was evaluated by Maximal electroshock seizure test in hours; assay type: functional
Mus musculus [7] = experiment: Median effective dose was evaluated by subcutaneous pentylenetetrazole seizure test through intraperitoneal administration; assay type: functional
In short: (§4)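 Phase II in mice, ip dosing in 30% PEG 400. Groups of 6-12 mice per dose until at least three points fall in 10-90% protection. […] MES: 50 mA, 0.2 s corneal. scMet: pentylenetetrazol 85 mg/kg sc.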

Mus musculus [8] = experiment: Anti-seizure activity was evaluated by Maximal electroshock seizure (MES) test at dose 100 mg/kg after 4.0 hours; +++ denotes antiseizure activity; assay type: functional, organism-based; parameters: dose 100 mg/kg
In short: (§5)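 Phase I screen in mice: ip injection at 30, 100, 300 and 600 mg/kg in 30% PEG 400 (0.01 mL/g). Test run 0.5 h and 4 h after dosing. 60-Hz AC, 50 mA, via corneal electrodes for 0.2 s. Protection means abolition of hind-leg tonic extension. Scored ++++ to + for activity at 30 to 600 mg/kg.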

Mus musculus [9] = experiment: Anti-seizure activity was evaluated by Subcutaneous pentylenetetrazole seizure test at dose 300 mg/kg after 4.0 hours; ++ denotes antiseizure activity; assay type: functional, organism-based; parameters: dose 300 mg/kg; in short: as §2
Mus musculus [10] = experiment: Median effective dose was evaluated by Maximal electroshock seizure test through intraperitoneal administration; assay type: functional; conditions: ip; in short: as §4
Mus musculus [11] = experiment: Anti-seizure activity was evaluated by Neurologic toxicity (rotarod test) at dose 600 mg/kg after 0.5 hours; + denotes neurotoxicity; assay type: functional, organism-based; parameters: dose 600 mg/kg; in short: as §3
Mus musculus [12] = experiment: Anti-seizure activity was evaluated by Maximal electroshock seizure (MES) test at dose 100 mg/kg after 0.5 hours; +++ denotes antiseizure activity; assay type: functional, organism-based; parameters: dose 100 mg/kg; in short: as §5
Mus musculus [13] = experiment: Median toxic dose was evaluated by […] through intraperitoneal administration; assay type: functional
Mus musculus [14] = experiment: Inhibition of picrotoxin-induced seizures in mice by ip administration at 250-1000 mg/kg (h= maximum 62.5% protection); assay type: functional, organism-based
In short: (§6)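 Phase V differentiation in mice: test drug given ip at time of peak therapeutic effect, then the CD₉₇ of each convulsant (picrotoxin, bicuculline, strychnine) given ip as a 0.5% solution; observation 30 min for bicuculline and strychnine, 45 min for picrotoxin. Drug in 30% PEG 400, 0.01 mL/g. ED₅₀ with 95% confidence intervals from ≥3 points in the 10-90% protection range, groups of 6-12 mice.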

Mus musculus [15] = experiment: Median Effective dose was evaluated by Maximal electroshock seizure (MES) test in mice by oral administration up to 2000 mg/kg; f=no protection; assay type: functional, organism-based; parameters: dose 2000 mg/kg
Mus musculus [16] = experiment: Time to peak effect in Rats was evaluated by Subcutaneous pentylenetetrazole seizure test in hours by oral administration; assay type: functional
In short: (§7)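 Oral dosing in Sprague-Dawley rats (30% PEG 400, 0.004 mL/g). Time to peak effect, in hours, was read in the MES test (150 mA, 60 Hz, corneal, 0.2 s; loss of tonic hind-leg extension) and in the scMet test (pentylenetetrazol 70 mg/kg sc; no clonus ≥5 s within 30 min).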

Mus musculus [17] = experiment: Median Effective dose was evaluated by Subcutaneous pentylenetetrazole seizure test in Rats by oral administration; assay type: functional
Mus musculus [18] = experiment: Median Effective dose was evaluated by Maximal electroshock seizure (MES) test in Rats by oral administration up to 1200 mg/kg; g= no protection; assay type: functional, organism-based; parameters: dose 1200 mg/kg
Mus musculus [19] = experiment: Median Effective dose was evaluated by Subcutaneous pentylenetetrazole seizure test in mice by oral administration; assay type: functional
Mus musculus [20] = experiment: Inhibition of seizures induced in mice by a convulsant dose of bicuculline through ip administration; assay type: functional; in short: as §6
Mus musculus [21] = organism: Mus musculus; experiment: Median hypnotic dose was evaluated by loss of righting reflex; assay type: functional
Mus musculus [22] = experiment: Time to peak effect in mice was evaluated by Neurologic toxicity (rotarod test) in hours by oral administration; assay type: functional
In short: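 Oral dosing in mice in 30% PEG 400 (0.01 mL/g). Neurologic deficit was scored by the rotorod ataxia test, and the time of peak effect was given in hours.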

Mus musculus [23] = experiment: […] was evaluated by Neurologic toxicity (rotarod test) in mice by oral administration; assay type: functional
In short: as §1, with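 “in rats. PTZ sc 85 mg/kg in mice, 70 mg/kg in rats. Toxicity by” for “in rats. Toxicity by”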

Mus musculus [24] = experiment: Time to peak effect in Rats was evaluated by Maximal electroshock seizure (MES) test in hours by oral administration; assay type: functional; in short: as §7
Mus musculus [25] = experiment: Median lethal dose was evaluated by mortality after 24 hr through ip injection administration; assay type: functional
In short: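 Mice were dosed ip in 30% PEG 400. Mortality was scored 24 h after injection in groups of eight. The 24-h LD₅₀ was derived as for the ED₅₀/TD₅₀, with 95% confidence intervals.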

Mus musculus [26] = experiment: Time to peak effect in Rats was evaluated by Neurologic toxicity (rotarod test) in hours by oral administration; assay type: functional
Mus musculus [27] = experiment: Time to peak effect in mice was evaluated by Subcutaneous pentylenetetrazole seizure test in hours by oral administration; assay type: functional
In short: as §1, with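 “in rats. PTZ sc 85 mg/kg in mice, 70 mg/kg in rats. Toxicity by” for “in rats. Toxicity by”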

Mus musculus [28] = experiment: Time to peak effect in mice was evaluated by Maximal electroshock seizure (MES) test in hours by oral administration; assay type: functional
In short: as §1, with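 “in rats. PTZ sc 85 mg/kg in mice, 70 mg/kg in rats. Toxicity by” for “in rats. Toxicity by”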

Mus musculus [29] = experiment: Anti-seizure activity was evaluated by Neurologic toxicity (rotarod test) at dose 300 mg/kg after 4.0 hours; ++ denotes antiseizure activity; assay type: functional, organism-based; parameters: dose 300 mg/kg; in short: as §3
Mus musculus [30] = experiment: Anti-seizure activity was evaluated by Maximal electroshock seizure (MES) test at dose 300 mg/kg after 0.5 hours; ++ denotes antiseizure activity; assay type: functional, organism-based; parameters: dose 300 mg/kg; in short: as §5
Mus musculus [31] = experiment: Anti-seizure activity was evaluated by Subcutaneous pentylenetetrazole seizure test at dose 100 mg/kg after 0.5 hours; +++ denotes antiseizure activity; assay type: functional, organism-based; parameters: dose 100 mg/kg; in short: as §2

COc1cccc(CC(=O)NS(=O)(=O)C(F)(F)F)c1 was tested, and the PI (Rattus norvegicus [1]) was 4.2, the TPE (Mus musculus [2]) was 2 and the Activity (Mus musculus [3]) was “Antiseizure activity”. The PI (Rattus norvegicus [4]) was 17, the Activity (Mus musculus [5]) was “Antiseizure activity” and the TPE (Mus musculus [6]) was 2. For the same compound, the ED50 (Mus musculus [7]) was 77 mg/kg, the Activity (Mus musculus [8]) was “Antiseizure activity” and the Activity (Mus musculus [9]) was “Antiseizure activity”. The ED50 (Mus musculus [10]) was 19 mg/kg, the Activity (Mus musculus [11]) was “Antiseizure activity” and the Activity (Mus musculus [12]) was “Antiseizure activity”. It also gave a TD50 (Mus musculus [13]) of 325 mg/kg.

CCC1(C)CC(=O)NC1=O (centres undefined) [ETHOSUXIMIDE] was tested, and the ED50 (Mus musculus [14]) was “Max protection”, the ED50 (Mus musculus [15]) was “No protection” and the TPE (Mus musculus [2]) was 0.5. It also gave a TPE (Mus musculus [16]) of 2 h, a TPE (Mus musculus [6]) of 0.5 and an ED50 (Mus musculus [17]) of 54 mg/kg. For the same compound, the ED50 (Mus musculus [18]) was “No protection”, the ED50 (Mus musculus [19]) was 193 mg/kg and the ED50 (Mus musculus [7]) was 130 mg/kg. The ED50 (Mus musculus [20]) was 459 mg/kg, the HD50 (Mus musculus [21]) was 850 mg/kg and the TPE (Mus musculus [22]) was 1 h. For the same compound, the TD50 (Mus musculus [23]) was 879 mg/kg, the TPE (Mus musculus [24]) was 2 h and the ED50 (Mus musculus [10]) was over 1000 mg/kg. For the same compound, the LD50 (Mus musculus [25]) was 1810 mg/kg, the TPE (Mus musculus [26]) was 2 h and the TPE (Mus musculus [27]) was 0.5 h. It also gave a TD50 (Mus musculus [13]) of 441 mg/kg and a TPE (Mus musculus [28]) of 0.5 h.

Compound O=C(Cc1ccc(Cl)cc1)NS(=O)(=O)C(F)(F)F has a PI (Rattus norvegicus [1]) of 4.2, a TPE (Mus musculus [2]) of 4 and a PI (Rattus norvegicus [4]) of 27. For the same compound, the TPE (Mus musculus [6]) was 4, the ED50 (Mus musculus [7]) was 49 mg/kg and the Activity (Mus musculus [29]) was “Antiseizure activity”. The Activity (Mus musculus [30]) was “Antiseizure activity”, the ED50 (Mus musculus [10]) was 7.6 mg/kg and the Activity (Mus musculus [11]) was “Antiseizure activity”. For the same compound, the TD50 (Mus musculus [13]) was 206 mg/kg and the Activity (Mus musculus [31]) was “Antiseizure activity”.

— ChEMBL document CHEMBL1129543, “Synthesis and evaluation of N-(phenylacetyl)trifluoromethanesulfonamides as anticonvulsant agents” (J Med Chem, 1996)
